# Compound activity: PubChem BioAssay, several laboratories
# Myeloid diff MLP: myeloid differentiation induction. ER-HoxA9 myeloid progenitors, lysozyme-GFP differentiation, flow cytometry. calls only at 10 µM. 360,000 compounds, 1% hits. AID 624256;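 active = normalized GFP-positive differentiation at or above the plate's own cutoff, the solvent-only control mean plus 3 SD; inconclusive = no clear call, values can overlap the other calls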;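 note: cells exposed to compound for four days before flow analysis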
# GAA850 FXN act: activators of GAA850 frataxin (FXN) promoter. HEK293 lucGAA850 FXN promoter luciferase reporter, 24 h; percent of 10 µM SAHA response. activation, % at 6 µM. 360,000 compounds, 0.56% hits. AID 540364;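 active = activation above the average of all compounds screened plus 3 SD, cutoff fixed separately per campaign, cut at about 7.5% in these data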
# T cell modulator: T cell immune modulators affecting CD8 T cell-vesicle binding | 330,000 compounds, 0.068% hits | 2C CD8+ T cell-vesicle binding, flow cytometry; active compounds read low | response (vesicle binding), % at 7 µM;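 active = response, share of CD8 T cells binding vesicles, and their 90th percentile fluorescence all below set limits, cut at about 80% in these data, passing the limit was not always enough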;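 note: values below 100% mean blocked vesicle binding to the CD8+ T cells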
#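 Test system: purified 2C TCR transgenic mouse naive CD8+ T cells. Probe or stimulus: QL9-peptide-loaded Drosophila micro-vesicles bearing Ld, ICAM-1 and B7-1. Incubation: binding step 1.5 h, 37 °C, antibody labelling 20 min, ice. Measured by: flow cytometry of vesicle-bound cells.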
# NR2E3 ag-1: NR2E3 (human) agonism | inhibition of corepressor binding, % at 4.78 µM | 320,000 compounds, 0.12% hits | GST-NR2E3/biotin-RetCOR TR-FRET, 1536-well | Q9Y5X4;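 active = percent inhibition above the cutoff of mean plus 3 SD of all tested compounds, set per screening campaign, cut at about 20% in these data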
# Target sequence (Q9Y5X4 whole entry, looked up): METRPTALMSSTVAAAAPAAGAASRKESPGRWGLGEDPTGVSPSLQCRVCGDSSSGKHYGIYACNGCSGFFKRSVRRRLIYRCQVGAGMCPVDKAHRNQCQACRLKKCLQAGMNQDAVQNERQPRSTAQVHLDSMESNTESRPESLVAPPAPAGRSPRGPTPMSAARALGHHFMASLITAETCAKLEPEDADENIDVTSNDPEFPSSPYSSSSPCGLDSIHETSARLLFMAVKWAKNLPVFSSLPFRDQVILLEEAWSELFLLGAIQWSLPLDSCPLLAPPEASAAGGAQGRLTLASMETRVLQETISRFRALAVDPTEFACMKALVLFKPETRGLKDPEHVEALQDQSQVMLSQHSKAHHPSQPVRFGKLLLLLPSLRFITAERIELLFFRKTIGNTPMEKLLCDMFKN
#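 System: GST-NR2E3 and biotin-RetCOR proteins; probe or stimulus: 7 nM biotin-RetCOR; doses: compound at 4.8 µM, single dose; schedule: Compound–protein incubation for 5 h at 4 °C; detection: time-resolved FRET; read-out: percent inhibition; controls: biotin wells as high control, 0.6% DMSO wells as low control; format: 1536-well plates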
# NR2E3 ag-2: activates human NR2E3 receptor; Q9Y5X4; CHO-S Gal4-NCOR/VP16-NR2E3 two-hybrid, luciferase; AID 602229; inhibition of corepressor binding, % at 3.98 µM; 360,000 compounds, 0.35% hits;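 active = inhibition above the mean of all tested compounds plus 3 SD, cut at about 70% in these data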;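 note: higher means lower luciferase signal from less NR2E3 corepressor binding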
# Numbers stand for hits; 0 = inactive; ? = inconclusive; - = no result shown; + = active, no number. Sampled rows, rich in hits. Any-hit rate of the full collection: about 2%.
SMILES,Myeloid diff MLP,GAA850 FXN act,T cell modulator,NR2E3 ag-1,NR2E3 ag-2
CN(c1ccccc1)S(=O)(=O)c1ccc(NC(=O)c2ccc(-c3ccccc3)cc2)cc1,0,0,0,0,82
C#CC(=O)CC1(CN(Cc2ccccc2)C(=O)OC(C)(C)C)CCCCC1,0,0,-,-,0
COc1ccc(-n2nc(C(=O)c3cccs3)cc(-c3nc4ccccc4[nH]3)c2=N)cc1,+,0,0,0,0
Nc1c(C(=O)c2ccc(Cl)cc2)sc2nsc(SCCN3CCOCC3)c12,+,0,0,0,0
N#Cc1ccc(-c2ccccc2)nc1SCC(=O)c1cccc(Cl)c1,+,0,0,0,0
CCN1C(=O)C2CCCCN2c2ccc(C(=O)NCCOC)cc21 (stereo not given),0,0,0,0,0
CCCCSCc1ccc(C(=O)O)o1,+,0,0,0,0
Cc1cccc(NC(=O)c2ccc(S(=O)(=O)N3CCC(C)CC3)cc2)n1,0,0,0,0,0
Nc1ccc(N2CCCC2)c(S(=O)(=O)Nc2cccc(C(F)(F)F)c2)c1,+,0,0,-,0
Cc1ccc(/C=C2\SC(=S)N(CCCC(=O)N3CCOCC3)C2=O)cc1,+,0,0,0,0
CCOC(=O)N1CCN(c2ccnc3cc(Cl)ccc23)CC1,0,0,0,0,0
C/C(=N/N=C/c1ccccc1O)c1ccccc1O,0,0,0,0,0
CCCN(S(=O)(=O)c1ccccc1F)S(=O)(=O)c1ccccc1Br,?,0,0,0,0
CCCNC(=O)Cn1c(=O)/c(=C/c2ccc(-c3ccc([N+](=O)[O-])cc3)o2)s/c1=C\C(=O)C(C)(C)C,+,0,-,-,0
Cn1cc(Cl)c(C(=O)N/N=C/c2ccc3c4c(cccc24)CC3)n1,?,8.0,0,0,0
COc1ccc(C(=O)N2CCN(c3ccc(NC(=O)Cc4ccccc4)cc3)CC2)cc1,0,0,0.0,0,0
Cc1cc(C(N)=O)c2ccccc2n1,0,0,0,0,0
COc1cc(CNc2ccc(N3CCCC3)cc2)ccc1OCc1ccccc1F,+,0,0,0,0
O=C(NC1CCCCC1)c1nc(-c2c(F)cccc2F)oc1-c1ccccc1,0,-,-,-,-
O=C(CNC(=O)c1ccc2c(c1)OCO2)N/N=C(Br)/C=C/c1ccccc1,+,0,0,0,0
CCN1CCN(c2ccc(Nc3ccnc4ccccc34)cc2)CC1,0,0,0,0,0
COCC(=O)OCC(=O)N1N=C(c2ccc(Cl)cc2)CC1c1ccco1 (stereo not given),0,0,0,0,0
N#Cc1ccc(-c2ccc(Cl)cc2)nc1SCC(=O)c1cccc(Cl)c1,+,0,0,0,0
Cc1ccc(S(=O)(=O)N2CCC(C(=O)Nc3cc(C(F)(F)F)ccc3N3CCOCC3)CC2)cc1C,0,0,47.7,0,0
CN1CCc2c(sc(/N=C/c3cc(Cl)ccc3O)c2C#N)C1,0,0,0,0,0
SMILES,Myeloid diff MLP,GAA850 FXN act,T cell modulator,NR2E3 ag-1,NR2E3 ag-2
Cc1ccc2nc(N3CC(=O)Nc4ccccc43)nc(-c3ccccc3)c2c1,+,0,0,0,0
Cc1nn(C)c(C)c1S(=O)(=O)N(CC(=O)N1CCc2ccccc21)c1ccc(C(C)C)cc1,+,0,0,0,0
NNC(=O)c1[nH]c2ccc(Br)cc2c1-c1ccccc1,+,0,0,0,0
CCN(CC)c1ccc2cc(C(=O)c3cccs3)c(=O)oc2c1,+,-,-,-,0
Nc1c(C(=O)c2ccccc2)sc2nsc(SCCN3CCCC3)c12,+,0,0,0,0
CCCCC1=CC2=C(c3ccco3)C(=O)C(C)(OC(=O)c3ccc(OC)cc3)C(=O)C2=CN1CCCCO (stereo not given),0,0,0,0,0
COc1cccc(Nc2nc(-c3sc(NC(=O)c4ccccc4)nc3C)cs2)c1,+,0,-,0,0
Clc1ccccc1Nc1nc(NCC2CC2)nc2ccsc12,0,0,-,-,0
O=C(Cn1sc2ccccc2c1=O)Nc1ccccc1,+,0,-,-,0
CC1C(=O)NN=C1C(=O)N/N=C\C(Br)=C\c1ccccc1 (stereo not given),+,0,-,-,0
[O-][n+]1onc2c1CCc1c-2nn(-c2ccccc2Cl)[n+]1[O-],-,0,0,0,0
CCn1c(Cc2cccs2)nnc1SCC(=O)NC1CC1,+,0,0,0,0
CC(=O)c1cccc(Nc2nc(-c3cccc([N+](=O)[O-])c3)cs2)c1,0,8.0,0,0,0
CC(C)(C)c1ccc(CNC(=O)c2ccc3c(c2)NC(=O)CO3)cc1,+,0,0,0,0
COCCN1C(=O)/C(=C/c2ccc(N3CCCC3)cc2)SC1=S,+,0,0,0,0
CCC(C)/C(C)=N/NC(=O)c1ccc(COc2ccc(Cl)c(C)c2)cc1 (stereo not given),+,0,0,0,0
CCOc1ccc2ccccc2c1C(=O)N1CCN(c2ccccc2)CC1,+,0,0,0,0
CCOc1ccccc1N(CC(=O)NCCSCc1ccco1)S(=O)(=O)c1ccccc1,0,0,0,0,0
Cc1ccc(-n2nnnc2Sc2nc([N+](=O)[O-])nn2C)c(C)c1,0,0,0,0,0
COC(=O)c1cc(-c2ccc(OC)cc2)on1,0,0,0,0,0
Cc1ccc(F)cc1NC(=O)CSc1nc(Nc2ccccc2)nc(N2CCOCC2)n1,+,0,0,0,0
Cc1cccc(C)c1NC(=O)Cn1c(=O)c2cccn2c2ccccc21,0,0,0,0,0
Cc1nnc(N2C(=O)C(O)=C(C(=O)c3ccco3)C2c2ccc(C(C)(C)C)cc2)s1 (stereo not given),+,0,0,0,0
CC1=C(C(=O)OCc2ccc3c(c2)OCO3)C(c2ccc(Cl)cc2)NC(=O)N1 (stereo not given),?,0,0,0,0
FC(F)(F)c1cc(C(F)(F)F)n2nc(-c3sccc3-n3cccc3)cc2n1,+,0,0,0,0
SMILES,Myeloid diff MLP,GAA850 FXN act,T cell modulator,NR2E3 ag-1,NR2E3 ag-2
COc1cc(CNc2ccc(N3CCCC3)cc2)ccc1OCc1ccccc1,+,0,0,0,0
Cn1ncc(Br)c1C(=O)N1CCCCCC1,0,0,33.2,0,0
Cc1ccccc1NC(=O)COC(=O)c1ccc(S(=O)(=O)N2CCCCCC2)cc1,0,0,-,-,0
Cc1ccc(C(=O)NCCN2CCC(n3c(=O)[nH]c4ccccc43)CC2)cc1C,0,-,-,-,0
O=C(NCCCO)c1ccc2nc(-c3ccco3)c(-c3ccco3)nc2c1,0,0,-,-,0
O=C(O)c1ccc(COc2ccccc2C=C2C(=O)c3ccccc3C2=O)cc1,+,0,0,0,0
CCOc1ccc(S(=O)(=O)N2CCC(C(=O)OC(C)C(=O)NC3CCCCC3C)CC2)cc1 (stereo not given),0,0,0.0,0,0
COc1ccccc1Nc1nnc(Cc2ccccc2)c(=O)[nH]1,0,0,0,0,0
CC(C)Cn1c(N)c(C(=O)COC(=O)CCNS(=O)(=O)c2ccccc2)c(=O)n(C)c1=O,0,0,0,0,0
CCCS(=O)(=O)c1c(S(=O)(=O)CCC)c2ccc(C(N)=O)cn2c1C(=O)c1ccccc1,0,0,0,-,0
CC(C)CC1C(=O)N(Cc2cn(Cc3ccco3)nn2)CCS(=O)(=O)N1Cc1ccc(-c2ccccc2)cc1 (stereo not given),0,0,-,-,0
